Results taken from PubChem BioAssay.
Results filed as inconclusive are left out.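 How the source made its calls, unless noted: active means growth inhibition above 25% in both replicates, a cutoff set 3 SD above the mean; inconclusive means above 25% in only one replicate; inactive means the rest.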

Assays:
[1] = OD615 S. cerevisiae growth inhibition, permissive medium, pilot counter-assay, permissive growth control for S. cerevisiae lifespan shortening project (AID 705); conditions: OD615, 24 h, at 10 µM, stronger effect = higher value
Summary of the method: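 Material: engineered DeaD yeast; compound dosing: one dose 10 µM, DMSO 0.25% final; measure: yeast growth inhibition indicated by reduced 24 h OD615; detection: OD615 turbidity read; incubation: cells pre-grown 4 h, then 24 h compound exposure, 30 °C humidified; medium: permissive synthetic complete medium with raffinose and galactose carbon sources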

[2] = Restrictive medium S. cerevisiae growth inhibition, OD615, pilot screen of yeast lifespan reduction project, restrictive growth control (AID 706;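 active means growth inhibition above a set limit, 3 SD over mean compound inhibition, in both replicates, cut at about 43% in these data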;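 further: modified DeaD lifespan yeast strain shifted to restrictive glucose medium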); conditions: OD615, 48 h, at 10 µM, stronger effect = higher value
Summary of the method: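 material = engineered S. cerevisiae DeaD strain | medium = glucose-based CSMM-D restrictive medium | times = 4 h pre-incubation, 48 h exposure at 30 °C | technique = OD615 absorbance reading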

[3] = viability gain of MRP-1-high H69AR cells under doxorubicin, pilot screen, MRP-1 activator project, CellTiter-Glo, duplicate (AID 807;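 active means viability increase at or above a cutoff of the median across tested compounds plus 3 SD, cut at about 8.5% in these data, passing the limit was not always enough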;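 further: compound pretreatment 18-22 h then 72 h combined with doxorubicin; 0% = doxorubicin alone and 100% = vehicle without doxorubicin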); conditions: H69AR viability with doxorubicin, CellTiter-Glo luminescence; at 10 µM; stronger effect = higher value
[4] = growth suppression of beta-catenin knockout HCT116, pilot screen, human colon tumor cells (AID 823;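 active means cell viability at or below a set limit in both duplicate runs, the limit being the all-compound median minus 4 SD, cut at about 23% in these data, passing the limit was not always enough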;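 further: 0% = wells killed by 20 µM Hyamine and 100% = untreated DMSO cell wells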); conditions: CellTiter-Glo, 60 h, at 10 µM, stronger effect = lower value
[5] = growth suppression of PTEN-deleted HCT116, pilot screen, cell-based, HCT116 clonal line, CellTiter-Glo (AID 824;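 active means viability at or below 27.92% in each of two runs, the all-compound median minus 4 SD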;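 further: 0% = 20 µM Hyamine control and 100% = vehicle cell control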); conditions: 60 h, at 10 µM, stronger effect = lower value
[6] = inhibitors of the yeast RAM network, pilot screen, dse1pr::URA3 reporter, 5-FOA selection (AID 869;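 active means inhibition over a set limit, the all-compound mean plus 3 SD, in both replicate runs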;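 further: 0% = DMSO wells with no growth and 100% = 10 µM 1-NA-PP1 with full growth; RAM network block rescues cells from 5-FOA so hits raise OD615 growth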); conditions: S. cerevisiae dse1pr::URA3 5-FOA growth, OD615, 2 d; at 10 µM; stronger effect = higher value; strain carries analog-sensitive mutant Cbk1 kinase
[7] = RAM signaling pathway blockade in yeast – S. cerevisiae, Pdr1DBD-CYC8 efflux-inhibited sensitized strain, primary screen (AID 1298;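 active means RAM network inhibition above 8.4% in each of two replicates, 3 SD over the compound average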;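 further: 0% = DMSO untreated cells without growth and 100% = 10 µM 1-NA-PP1 full growth; higher means more yeast growth rescued from 5-FOA killing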); conditions: S. cerevisiae cbk1-as DSE1-URA3 strain, 5-FOA growth OD615, 2 d; at 50 µM; stronger effect = higher value

COc1ccccc1S(=O)(=O)Cc1ccc(C(=O)NCCN(C)C)o1
inactive: growth inhibition [1] -6.73% | growth inhibition [2] 5% | viability increase [3] -0.73% | viability [4] 106% | viability [5] 98.2% | inhibition [6] 1.9% | RAM network inhibition [7] 0.1%

CN(C)c1ccc(NC(=O)c2cccc(N3C(=O)CCC3=O)c2)cc1
inactive: growth inhibition [1] 5.53% | growth inhibition [2] 4.7% | viability increase [3] 1.36% | viability [4] 106% | viability [5] 100% | inhibition [6] -0.005% | RAM network inhibition [7] 4.75%

CNC(=O)CN1C(=O)c2ccccc2S1(=O)=O
inactive: growth inhibition [1] -5.12% | growth inhibition [2] 1.27% | viability increase [3] -0.6% | viability [4] 101% | viability [5] 98.9% | inhibition [6] 2.51% | RAM network inhibition [7] 2.32%

Cc1ccc(N(CC(=O)NCc2cccnc2)S(C)(=O)=O)cc1C
inactive: growth inhibition [1] -8.32% | growth inhibition [2] -10.2% | viability increase [3] -2.97% | viability [4] 97.3% | viability [5] 98.8% | inhibition [6] 0.71% | RAM network inhibition [7] 2.28%

COc1ccc(S(=O)(=O)N2Cc3ccccc3CC2C(=O)O)cc1OC (configuration not stated)
inactive: growth inhibition [1] 6.5% | growth inhibition [2] 3.09% | viability increase [3] 0.39% | viability [4] 104% | viability [5] 96.1% | inhibition [6] 1.33% | RAM network inhibition [7] 5.1%

CCCCNC(=O)CC1Nc2ccccc2NC1=O (configuration not stated)
inactive: growth inhibition [1] 5.04% | growth inhibition [2] 4.59% | viability increase [3] -2.91% | viability [4] 113% | viability [5] 93% | inhibition [6] 0.83% | RAM network inhibition [7] 5.83%

Cc1cc(CN2C(=O)c3ccccc3C2=O)cc(N2CCOCC2)c1
inactive: growth inhibition [1] -9.23% | growth inhibition [2] -10.3% | viability increase [3] -2.19% | viability [4] 95% | viability [5] 87.7% | inhibition [6] 0.76% | RAM network inhibition [7] 1.4%

CCOC(=O)N1CCN(C(=O)C2CCCN(c3nc4ccc(OCC)cc4s3)C2)CC1 (configuration not stated)
inactive: growth inhibition [1] -6.49% | growth inhibition [2] -7.45% | viability increase [3] -1.32% | viability [4] 90.6% | viability [5] 89.7% | inhibition [6] 0.33% | RAM network inhibition [7] 5.16%

CCOC(=O)C1CCN(C(=O)CN(c2ccc(OC)cc2)S(=O)(=O)c2c(C)nn(C)c2C)CC1
inactive: growth inhibition [1] -3.58% | growth inhibition [2] -3.18% | viability increase [3] -0.02% | viability [4] 98.7% | viability [5] 104% | inhibition [6] 1.46% | RAM network inhibition [7] 2.69%

CC(c1ccccc1)C(CC(=O)O)C(=O)NC1CCCCC1 (configuration not stated)
inactive: growth inhibition [1] -12.4% | growth inhibition [2] -1.39% | viability increase [3] -0.07% | viability [4] 98.2% | viability [5] 103% | inhibition [6] 1.54% | RAM network inhibition [7] 1.1%

CN(C)S(=O)(=O)c1ccc(C(=O)Nc2ccc(OCC(=O)N3CCOCC3)cc2)cc1
inactive: growth inhibition [1] 0.98% | growth inhibition [2] -1.1% | viability increase [3] -1.5% | viability [4] 97.7% | viability [5] 97.9% | inhibition [6] 2.33% | RAM network inhibition [7] 0.86%

CCc1ccc2[nH]cc(C(=O)OCCOC)c(=O)c2c1
inactive: growth inhibition [1] -19.9% | growth inhibition [2] 0.075% | viability increase [3] -1.15% | viability [4] 88% | viability [5] 87.5% | inhibition [6] 1.91% | RAM network inhibition [7] 1.6%

COC(=O)c1cc(OC)c(OC)cc1-n1cnc2cc(OC)c(OC)cc2c1=O
inactive: growth inhibition [1] -8.81% | growth inhibition [2] -0.615% | viability increase [3] -0.58% | viability [4] 97.4% | viability [5] 105% | inhibition [6] 0.665% | RAM network inhibition [7] 0.92%

COc1cc(SC)ccc1C(=O)Nc1ccc2c(c1)CCN2S(C)(=O)=O
inactive: growth inhibition [1] -4.62% | growth inhibition [2] -7.36% | viability increase [3] 0.15% | viability [4] 100% | viability [5] 94.2% | inhibition [6] 3.22% | RAM network inhibition [7] 4.39%

COc1ccc(C)cc1NC(=O)CSc1nnc(-c2ccco2)n1Cc1ccco1
inactive: growth inhibition [1] -0.8% | growth inhibition [2] 10.4% | viability increase [3] -2.06% | viability [4] 99.8% | viability [5] 90.8% | inhibition [6] 2.08% | RAM network inhibition [7] 6.62%

Cn1c(Cn2c(=O)sc3ccccc32)nnc1SCC(=O)NCc1ccc(F)cc1
inactive: growth inhibition [1] -13.5% | growth inhibition [2] -17.4% | viability increase [3] -1.09% | viability [4] 104% | viability [5] 95% | inhibition [6] 3.3% | RAM network inhibition [7] 2.63%

O=C(O)c1cc(S(=O)(=O)Nc2ccc3c(c2)OCCO3)c(Cl)cc1Cl
inactive: growth inhibition [1] -5.69% | growth inhibition [2] 3.62% | viability increase [3] -1.04% | viability [4] 95.1% | viability [5] 88.4% | inhibition [6] 2.01% | RAM network inhibition [7] -0.21%

CCOC(=O)N1CCC(NC(=O)CN2C(=O)CSc3nc(C)cc(C)c32)CC1
inactive: growth inhibition [1] -8.91% | growth inhibition [2] 6.29% | viability increase [3] -0.46% | viability [4] 109% | viability [5] 97.7% | inhibition [6] -0.65% | RAM network inhibition [7] 0.43%

Cc1c(C(=O)NCC2CCCO2)oc2ccc(S(=O)(=O)N3CCCCC3)cc12 (configuration not stated)
inactive: growth inhibition [1] -15.5% | growth inhibition [2] -9.72% | viability increase [3] -0.95% | viability [4] 89.9% | viability [5] 92.1% | inhibition [6] 2.4% | RAM network inhibition [7] 1.2%

COc1ccccc1N1CCN(C(=O)c2sc3nc(-c4ccc(F)cc4)cn3c2C)CC1
inactive: growth inhibition [1] -6.38% | growth inhibition [2] 2.76% | viability increase [3] -1.57% | viability [4] 57.6% | viability [5] 58.8% | inhibition [6] 0.235% | RAM network inhibition [7] 1.42%

CS(=O)(=O)N1CCN(c2nc(-c3ccccc3)cs2)CC1
inactive: growth inhibition [1] 10.1% | growth inhibition [2] 3.18% | viability increase [3] 0.2% | viability [4] 99.9% | viability [5] 94.4% | inhibition [6] -0.535% | RAM network inhibition [7] -0.16%

Cc1cc(C)n(-c2ncc(-c3ccccc3)nn2)n1
inactive: growth inhibition [1] -2.83% | growth inhibition [2] 29.2% | viability increase [3] -0.89% | viability [4] 105% | viability [5] 105% | inhibition [6] 0.43% | RAM network inhibition [7] 2.61%

CC(=O)NCC(=O)OCC(=O)c1ccc(C)cc1
inactive: growth inhibition [1] 1.93% | growth inhibition [2] -5.04% | viability increase [3] -0.54% | viability [4] 97.6% | viability [5] 94.9% | inhibition [6] 1.21% | RAM network inhibition [7] -0.06%

COc1ccc(NC(=O)c2cc3ccccc3o2)cc1
inactive: growth inhibition [1] -7.97% | growth inhibition [2] 10.6% | viability increase [3] -4.64% | viability [4] 86.6% | viability [5] 75.8% | inhibition [6] 0.89% | RAM network inhibition [7] -1.4%

COC(=O)C1=CN(C)C=C(C(=O)OC)C1c1ccsc1
inactive: growth inhibition [1] -5% | growth inhibition [2] -4.37% | viability increase [3] -0.22% | viability [4] 104% | viability [5] 89.3% | inhibition [6] 1.96% | RAM network inhibition [7] 0.41%

Cn1c(C(=O)N2CCN(c3ccccn3)CC2)cc2c(=O)n(C)c3ccccc3c21
inactive: growth inhibition [1] 2.93% | growth inhibition [2] 16.5% | viability increase [3] -2.39% | viability [4] 102% | viability [5] 97.4% | inhibition [6] 0.875% | RAM network inhibition [7] -0.81%

CN1C(=O)CC(N2CCC(c3nc4ccccc4[nH]3)CC2)C1=O (configuration not stated)
inactive: growth inhibition [1] -11.7% | growth inhibition [2] -11.2% | viability increase [3] -0.66% | viability [4] 112% | viability [5] 98.9% | inhibition [6] 3.77% | RAM network inhibition [7] 3.31%

CC(CCc1ccccc1)NC(=O)c1nnc(Cc2ccc(F)cc2)o1 (configuration not stated)
inactive: growth inhibition [1] -3.78% | growth inhibition [2] 7.46% | viability increase [3] 0% | viability [4] 95.2% | viability [5] 95.2% | inhibition [6] 0.95% | RAM network inhibition [7] 1.1%

C=CCNc1ncnc2c1cnn2-c1cccc(C)c1
inactive: growth inhibition [1] 8.9% | growth inhibition [2] 1.8% | viability increase [3] -1.03% | viability [4] 101% | viability [5] 98.5% | inhibition [6] 3.21% | RAM network inhibition [7] 0.06%

COC(=O)c1c(N)sc(C(C)=O)c1C
inactive: growth inhibition [1] -7.62% | growth inhibition [2] -6.67% | viability increase [3] -2.35% | viability [4] 98.4% | viability [5] 94.8% | inhibition [6] 1.72% | RAM network inhibition [7] 5.34%

Cc1c(C)n(CC(O)CN2CCCCCC2)c2ccccc12 (configuration not stated)
inactive: growth inhibition [1] -14.9% | growth inhibition [2] -19.6% | viability increase [3] -4.25% | viability [4] 79.6% | viability [5] 81% | inhibition [6] 2.44% | RAM network inhibition [7] 1.09%

COc1ccccc1NC(=O)CSc1nnc(Cn2c(=O)sc3ccccc32)n1C
inactive: growth inhibition [1] -3.61% | growth inhibition [2] 5.22% | viability increase [3] -4.11% | viability [4] 100% | viability [5] 87.9% | inhibition [6] 2.21% | RAM network inhibition [7] 4.37%

COC(=O)C(C)Sc1nnc(Cc2cc(=O)[nH]c(=O)[nH]2)n1-c1cccc(OC)c1 (configuration not stated)
inactive: growth inhibition [1] -7.95% | growth inhibition [2] -0.1% | viability increase [3] 0.21% | viability [4] 104% | viability [5] 108% | inhibition [6] 2.8% | RAM network inhibition [7] 3%

Cc1cccc(-n2ncc3c(N4CCC(C)CC4)ncnc32)c1
inactive: growth inhibition [1] -5.82% | growth inhibition [2] 10.6% | viability increase [3] 4.21% | viability [4] 81.4% | viability [5] 82.9% | inhibition [6] -0.31% | RAM network inhibition [7] 1.32%

Cc1cc(NC(=O)CSc2c(C)[nH]c3ccccc23)no1
inactive: growth inhibition [1] -11.4% | growth inhibition [2] -4.25% | viability increase [3] -1.25% | viability [4] 104% | viability [5] 89.4% | inhibition [6] 0.94% | RAM network inhibition [7] 4.64%

N#Cc1nc(-c2ccccc2F)oc1NC1CCCCC1
inactive: growth inhibition [1] -18.3% | growth inhibition [2] -17.6% | viability increase [3] -2.53% | viability [4] 87.7% | viability [5] 87.6% | inhibition [6] 0.64% | RAM network inhibition [7] 6%
